# Assay results: paper PMC5546011 (Journal of medicinal chemistry, 2017)
# Entries after “also recorded” stand apart in the source; their conditions may differ. Where two headings read alike, the source gives them in different places.
# Tests used:
# [1] = Rat liver microsomal stability; conditions: rat liver microsomes 0.25 mg/mL, 10 μM compound, no NADPH, 37°C; result in words
# [2] = system: mice; experiment: Warm-water tail-withdrawal assay; format: in vivo; conditions: 50°C warm-water tail withdrawal, 2 mg/kg i.p.
# [3] = system: mice; experiment: Intradermal formalin assay; format: in vivo
# [4] = target: T1, human κ-opioid receptor (Homo sapiens, UniProt P41145); experiment: Inhibition of forskolin-induced cAMP accumulation, KOR; format: cell-based; conditions: result in words
# T1 sequence (P41145 whole entry): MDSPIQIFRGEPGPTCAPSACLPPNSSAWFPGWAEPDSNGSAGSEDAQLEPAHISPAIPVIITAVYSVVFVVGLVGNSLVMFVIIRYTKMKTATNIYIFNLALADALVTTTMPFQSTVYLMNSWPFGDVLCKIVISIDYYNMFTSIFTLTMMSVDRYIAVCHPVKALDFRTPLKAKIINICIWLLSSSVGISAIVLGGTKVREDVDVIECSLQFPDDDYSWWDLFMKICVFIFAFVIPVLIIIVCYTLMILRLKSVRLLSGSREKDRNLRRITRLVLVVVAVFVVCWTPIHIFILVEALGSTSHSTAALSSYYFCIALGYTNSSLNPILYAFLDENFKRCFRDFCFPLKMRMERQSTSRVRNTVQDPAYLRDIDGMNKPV
# [5] = target: human μ-opioid receptor (Homo sapiens, UniProt P35372); experiment: Inhibition of forskolin-induced cAMP accumulation, MOR; format: cell-based
# human μ-opioid receptor, sequence (P35372 whole entry): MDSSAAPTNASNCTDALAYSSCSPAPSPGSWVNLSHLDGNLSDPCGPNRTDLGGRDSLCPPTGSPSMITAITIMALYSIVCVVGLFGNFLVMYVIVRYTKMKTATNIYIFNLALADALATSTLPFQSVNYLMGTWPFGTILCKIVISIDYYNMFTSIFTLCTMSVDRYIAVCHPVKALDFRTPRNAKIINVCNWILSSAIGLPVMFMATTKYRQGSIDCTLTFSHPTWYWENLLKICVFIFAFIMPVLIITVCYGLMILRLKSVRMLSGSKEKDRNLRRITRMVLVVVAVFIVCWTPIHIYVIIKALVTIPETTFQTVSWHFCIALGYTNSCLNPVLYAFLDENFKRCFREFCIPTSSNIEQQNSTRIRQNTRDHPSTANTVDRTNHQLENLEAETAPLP
# Summary of the method: (§1)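 CHO-K1 HitHunter cells stably expressing human δ- or μ-opioid receptor, kept in F-12 with 10% FBS, 1% penicillin/streptomycin/L-glutamine and 800 μg/mL Geneticin at 37 °C, 5% CO2. cAMP accumulation was normalised to vehicle and forskolin-only controls.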
# [6] = target: human δ-opioid receptor (Homo sapiens, UniProt P41143); experiment: Inhibition of forskolin-induced cAMP accumulation, DOR; format: cell-based
# human δ-opioid receptor, sequence (P41143 whole entry): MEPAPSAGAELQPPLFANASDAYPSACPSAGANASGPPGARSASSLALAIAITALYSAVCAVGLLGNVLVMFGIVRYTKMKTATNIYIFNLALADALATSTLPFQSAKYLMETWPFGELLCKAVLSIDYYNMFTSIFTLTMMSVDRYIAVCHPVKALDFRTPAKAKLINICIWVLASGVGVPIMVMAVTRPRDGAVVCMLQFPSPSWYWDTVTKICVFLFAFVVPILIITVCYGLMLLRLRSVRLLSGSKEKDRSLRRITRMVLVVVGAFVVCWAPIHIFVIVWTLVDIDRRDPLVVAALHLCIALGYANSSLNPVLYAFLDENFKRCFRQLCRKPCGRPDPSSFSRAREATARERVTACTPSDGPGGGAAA
# Summary of the method: as §1
# [7] = target: T1, human κ-opioid receptor; conditions: result in words; cited from earlier work
# [8] = 2% intradermal formalin, mice, i.p., vs vehicle/formalin controls
# [9] = 2% intradermal formalin, mice, i.p., result in words
# [10] = 2% intradermal formalin, mice, vs vehicle/formalin controls, result in words
structure (smiles),measurement,setting,value
"COc1ccc2c(c1)[C@]13CCCC[C@@H]1[C@H](C2)N(C)CC3 [dextromethorphan, dextromethorphan hydrobomide, reference compound]","percent remaining at 150 minutes, absence of NADPH",[1],not metabolized
"COC(=O)[C@@H]1C[C@H](OC(C)=O)C(=O)[C@H]2[C@@]1(C)CC[C@H]1C(=O)O[C@H](c3ccoc3)C[C@]21C [compound 9, salvinorin A, reference compound]",time of significant analgesic effect compared to vehicle (%MPE time course),[2],5 to 30 min
same,time of significant reduction of phase two pain,[3]; [8],20 to 50 min
same,AUC of phase one (0-15 min) pain,[3]; [9],significant reduction
same,AUC of phase two (15-60 min) pain,[3]; [9],significant reduction
same,footpad edema at 60 min,[3]; [10],significant reduction in edema
"COC(=O)[C@@H]1CCC(=O)[C@H]2[C@@]1(C)CC[C@H]1C(=O)O[C@H](c3ccoc3)C[C@]21C [compound 11, Methyl (2S,4aR,6aR,7R,10aS,10bR)-2-(furan-3-yl)-6a,10b-dimethyl-4,10-dioxododecahydro-2H-benzo[f]isochromene-7-carboxylate]",KOR activity,[4],complete loss of KOR activity; also recorded: completely inactive
"COC(=O)[C@@H]1C[C@]2(CCC(=O)O2)C(=O)[C@H]2[C@@]1(C)CC[C@H]1C(=O)O[C@H](c3ccoc3)C[C@]21C [compound 14, Methyl (2S,4aR,6aR,7R,9R,10aS,10bR)-2-(furan-3-yl)-6a,10b-dimethyl-4,5′,10-trioxododecahydro-2H,3′H,4H-spiro[benzo[f]isochromene-9,2′-furan]-7-carboxylate]",time of significant analgesic effect compared to vehicle (%MPE time course),[2],10 to 30 min
same,EC50,[5],> 10 µM
same,EC50,[6],> 10 µM
same,time of significant attenuation of phase one pain,[3]; [8],10 min
same,time of significant reduction of phase two pain,[3]; [8],20 to 45 min
same,AUC of phase one (0-15 min) pain,[3]; [9],not significantly different from vehicle
same,AUC of phase two (15-60 min) pain,[3]; [9],reduced phase two pain
same,footpad edema at 60 min,[3]; [10],significant reduction in edema
same,effect on formalin pain behavior after pre-treatment with nor-BNI,"[3]; KOR antagonist nor-BNI 10 mg/kg s.c. 24 hours prior, result in words",prevented
same,"percent remaining at 150 minutes, absence of NADPH",[1],less metabolized than 9
COC(=O)[C@@H]1C=C(OC(=O)c2ccccc2)C(=O)[C@H]2[C@@]1(C)CC[C@H]1C(=O)O[C@H](c3ccoc3)C[C@]21C [Kurkinorin],KOR activity,[7],no KOR activity
